Measured values taken from PMC3018326 (Proteins, 2010).

Biological target: T1, TcFPPS (Trypanosoma cruzi, UniProt Q95WL3)
T1 sequence (Q95WL3 1-362): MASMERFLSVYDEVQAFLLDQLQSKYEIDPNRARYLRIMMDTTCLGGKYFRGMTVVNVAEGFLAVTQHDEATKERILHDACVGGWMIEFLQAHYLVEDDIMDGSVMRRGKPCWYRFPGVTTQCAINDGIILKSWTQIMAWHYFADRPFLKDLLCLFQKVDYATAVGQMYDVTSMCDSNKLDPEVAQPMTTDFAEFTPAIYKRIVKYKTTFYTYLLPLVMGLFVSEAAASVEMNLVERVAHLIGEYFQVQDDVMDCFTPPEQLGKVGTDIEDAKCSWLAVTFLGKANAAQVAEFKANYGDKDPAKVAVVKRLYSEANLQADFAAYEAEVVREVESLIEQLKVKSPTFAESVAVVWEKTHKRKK
Experiment: isothermal titration calorimetry, two-sequential-site fit
Assay type: binding
Summary of the method: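 TcFPPS carried an N-terminal His-tag, was expressed in E. coli BL21(DE3), and was purified by Ni-affinity and gel filtration. Protein at 22.5 μM was dialyzed into 20 mM HEPES pH 7.5, 1 M NaCl, 2 mM MgCl2, 2 mM TCEP. Test compound at 250 μM in the same buffer was injected (10 μL) every 300 s at 26°C. Dilution heats were subtracted and the first injection excluded. Isotherms were fitted to a two-sequential-site model.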

Point of comparison: `O=P(O)(O)C(O)(Cn1ccnc1)P(=O)(O)O` [91B, zoledronate], Kd 28.6 nM. Against it:
- O=P(O)(O)C(O)(Cc1cnc2ccccn12)P(=O)(O)O [261A, minodronate] — 2.6-fold lower, 10.9 nM
- O=P(O)(O)C(O)(Cc1cccnc1)P(=O)(O)O [Ris, risedronate] — 2.3-fold higher, 66.7 nM
